Test results: ChEMBL document CHEMBL2429829, “Inhibitors of the aminoglycoside 6'-N-acetyltransferase type Ib [AAC(6')-Ib] identified by in silico molecular docking” (Bioorg Med Chem Lett, 2013)
Activity calls are given as the source filed them. No cut-off for these calls is given here.

Assays:
[1] = Inhibition of aminoglycoside 6'-N-acetyltransferase Ib (unknown origin)-mediated acetylation expressed in Escherichia coli using 5 to 72 uM acetyl CoA and 25 uM kanamycin A as substrate preincubated for 10 mins followed by enzyme addition by spectrophotometric analysis
Summary of the method: (§1)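 Enzyme partially purified on DEAE from arabinose-induced E. coli, in 20 mM Tris pH 7.5 with 0.2 mM DTNB and 10% DMSO. Inhibitor at a range of concentrations, acetyl CoA 5–72 μM, kanamycin A 25 μM. 10 min room-temperature preincubation before enzyme. CoA-SH release read at 412 nm. Ki from initial velocities by nonlinear regression, in triplicate.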

[2] = Inhibition of aminoglycoside 6'-N-acetyltransferase Ib (unknown origin)-mediated acetylation expressed in Escherichia coli using 3 to 18 uM kanamycin A and 100 uM acetyl CoA as substrate preincubated for 10 mins followed by enzyme addition by spectrophotometric analysis
Summary of the method: as §1, with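 “concentrations, kanamycin A 3–18 μM,” for “concentrations,”, “100” for “5–72 μM, kanamycin A 25”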

[3] = Inhibition of aminoglycoside 6'-N-acetyltransferase Ib (unknown origin)-mediated acetylation expressed in Escherichia coli using kanamycin A and acetyl CoA as substrate at 100 uM preincubated for 10 mins followed by enzyme addition by spectrophotometric analysis relative to control
Summary of the method: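 Enzyme: thioredoxin-fused AAC(6′)-Ib, arabinose-induced in E. coli, partially purified by DEAE ion exchange. Reaction: 20 mM Tris pH 7.5, 0.2 mM DTNB, 50 μM acetyl CoA, 18 μM kanamycin A, compound at 100 μM in 10% DMSO. Mix held 10 min at room temperature before enzyme added. CoA–SH release read at 412 nm. Percent inhibition from initial velocities versus no-compound reactions; mean of three experiments.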

[4] = Non-competitive inhibition of aminoglycoside 6'-N-acetyltransferase Ib (unknown origin) expressed in Escherichia coli using acetyl CoA as substrate by Lineweaver-Burk plot analysis in presence of kanamycin A
Summary of the method: (§2)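 Partially purified His-Patch thioredoxin-fused enzyme from E. coli (pBAD102, arabinose-induced), in 20 mM Tris pH 7.5 with 0.2 mM DTNB. Acetyl CoA varied 5–72 μM with kanamycin A fixed at 25 μM, at several inhibitor concentrations. Mix held 10 min at room temperature before enzyme. Initial rates followed at 412 nm, mode assigned from Lineweaver-Burk plots, in triplicate.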

[5] = Competitive inhibition of aminoglycoside 6'-N-acetyltransferase Ib (unknown origin) expressed in Escherichia coli using kanamycin A as substrate by Lineweaver-Burk plot analysis in presence of acetyl CoA
Summary of the method: as §2, with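 “Kanamycin A” for “Acetyl CoA”, “3–18” for “5–72”, “acetyl CoA” for “kanamycin A”, “100” for “25”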

[6] = Inhibition of aminoglycoside 6'-N-acetyltransferase Ib (unknown origin)-mediated acetylation expressed in Escherichia coli using kanamycin A and acetyl CoA as substrate at 100 uM preincubated for 10 mins followed by enzyme addition by spectrophotometric analysis in presence of Triton X-100
Summary of the method: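 Compound at 100 μM in 10% DMSO, with 20 mM Tris pH 7.5, 0.2 mM DTNB, 50 μM acetyl CoA, 18 μM kanamycin A and 0.01% Triton X-100. Preincubated 10 min at room temperature, then partially purified enzyme added. Absorbance at 412 nm gave initial velocities. Percent inhibition taken against compound-free reactions, mean of three experiments.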

Row | Compound | Ki [1] | Ki [2] | inhibition [3] | Ki [4] | Ki [5] | inhibition [6]
1 | O=C1NC(=O)N(c2ccccc2)C(=O)/C1=C\c1ccco1 | 16 µM | 15 µM | 65% | – | – | –
2 | O=C(O)c1ccccc1-c1ccc(C=C2C(=O)N(c3ccccc3)C(=S)N(c3ccccc3)C2=O)o1 | – | – | 52% | 35 µM | 12 µM | –
3 | Cc1cccc(N2C(=O)/C(=C/c3ccccc3OCc3ccc(C(=O)O)cc3)C(=O)NC2=S)c1 | – | – | 27% | 267 µM | 141 µM | –
4 | O=C1/C(=C/c2ccco2)C(=O)N(c2ccc(Br)cc2)C(=S)N1c1ccccc1 | – | – | – | – | – | inactive
5 | CCc1ccc(N2C(=O)NC(=O)/C(=C\c3ccccc3OCc3ccc(C(=O)O)cc3)C2=O)cc1 | 181 µM | 139 µM | 30% | – | – | –
6 | Cc1ccc(N2C(=O)NC(=O)/C(=C\c3ccccc3OCc3ccc(C(=O)O)cc3)C2=O)cc1 | 258 µM | 157 µM | 30% | – | – | –
7 | Cc1cccc(N2C(=O)/C(=C/c3ccc(OCc4cccc(C(=O)O)c4)cc3)C(=O)NC2=S)c1 | 97 µM | 84 µM | 33% | – | – | –
